Results reported in ChEMBL document CHEMBL1128641, “N-3-substituted pyrimidinones as potent, orally active, AT1 selective angiotensin II receptor antagonists” (J Med Chem, 1995).

Key:
[1] = target: T1, Angiotensin II receptor (Rattus norvegicus) (UniProt P29089+P25095+P35351); test: Effect on pressure response to angiotensin II receptor (AII) after […] administration of 1 mg/kg in anesthetized, ganglion blocked, A II- infused rat was determined in vivo; type: functional, organism-based; parameters: dose 1 mg/kg
In short: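 Compound was given intraduodenally, one dose per animal, in 1% DMSO/stoichiometric NaOH or 0.5% methocel. Inhibition was read 30 min after dosing; the 1 mg/kg duration is the time from onset until inhibition was no longer significant.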

[2] = target: T2, Angiotensin II receptor (AT-1) type-1 (Rattus norvegicus, UniProt P29089+P25095); test: Displacement of [3H]angiotensin II from Angiotensin II type 1 receptor in rat adrenal cortical membrane; type: cell membranes
T2 sequence (P29089 whole entry): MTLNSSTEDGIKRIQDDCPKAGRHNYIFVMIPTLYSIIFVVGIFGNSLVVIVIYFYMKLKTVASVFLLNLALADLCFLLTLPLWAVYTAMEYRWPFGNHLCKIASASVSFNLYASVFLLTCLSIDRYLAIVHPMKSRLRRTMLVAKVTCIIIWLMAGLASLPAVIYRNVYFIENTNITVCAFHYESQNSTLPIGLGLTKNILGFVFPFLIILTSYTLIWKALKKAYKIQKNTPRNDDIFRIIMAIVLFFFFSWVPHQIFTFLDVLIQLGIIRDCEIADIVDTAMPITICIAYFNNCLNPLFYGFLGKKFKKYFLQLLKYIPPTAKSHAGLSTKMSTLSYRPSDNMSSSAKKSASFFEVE
T2 sequence (P25095 whole entry): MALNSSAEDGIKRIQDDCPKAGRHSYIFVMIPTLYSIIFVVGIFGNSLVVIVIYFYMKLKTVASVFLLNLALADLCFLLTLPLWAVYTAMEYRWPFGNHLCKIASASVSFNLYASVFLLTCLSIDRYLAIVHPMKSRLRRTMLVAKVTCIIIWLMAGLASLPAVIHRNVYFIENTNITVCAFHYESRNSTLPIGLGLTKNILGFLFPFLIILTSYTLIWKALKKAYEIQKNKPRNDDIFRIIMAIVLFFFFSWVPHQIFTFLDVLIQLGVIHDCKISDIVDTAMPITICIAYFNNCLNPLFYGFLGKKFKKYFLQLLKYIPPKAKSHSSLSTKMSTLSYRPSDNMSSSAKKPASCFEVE

Rattus norvegicus [3] = test: Time duration was determined from onset of the action till no response after (i.v.) administration of 1 mg/kg in anesthetized, ganglion blocked, A II- infused rat; type: functional; conditions: route intravenous
In short: (§1)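 Male Sprague-Dawley rats (300–400 g) were anesthetized with urethane (1.25 g/kg im) and ganglion-blocked with pentolinium (0.1 mg/kg/min), with carotid BP recorded at 37 °C. After three reproducible A II challenges (100 ng/kg iv, every 10 min), compound was given iv 5 min before the next challenge. Challenges continued until the response returned near basal, with one dose per animal. Vehicle was 1% DMSO/stoichiometric NaOH or 0.5% methocel.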

[4] = target: T1, Angiotensin II receptor (Rattus norvegicus); test: Effect on pressure response to angiotensin II receptor (AII) after (i.v.) administration of 1 mg/kg in anesthetized, ganglion blocked, AII-infused rat in vivo; type: functional, organism-based; parameters: dose 1 mg/kg
In short: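 After three reproducible A II challenges (100 ng/kg iv, every 10 min), compound was given iv 5 min before the next challenge. Challenges continued until the response returned near basal, with one dose per animal. Vehicle was 1% DMSO/stoichiometric NaOH or 0.5% methocel.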

Rattus norvegicus [5] = test: Time duration was determined from onset of the action till no response after […] administration of 1 mg/kg in anesthetized, ganglion blocked, A II- infused rat; type: functional
[6] = target: Type-2 angiotensin II receptor (Bos taurus, UniProt G5E6F7); test: Binding affinity towards Angiotensin II type 2 receptor in bovine cerebellar cortical membranes; Inactive
Rattus norvegicus [7] = test: ime duration was determined from onset of the action till no response after […] in anesthetized, ganglion blocked, A II- infused rat; type: functional
[8] = target: T1, Angiotensin II receptor (Rattus norvegicus); test: Effect on pressure response to angiotensin II receptor (AII) after (i.v.) administration of 1 mg/kg in anesthetized, ganglion blocked, A II- infused rat was determined in vivo; type: functional, organism-based; parameters: dose 1 mg/kg; conditions: at 1 mg/kg; in short: as §1
Rattus norvegicus [9] = test: Time from onset of the action at a dose of 1 mg/kg until significant inhibition of pressure response is no longer observed in anesthetized, ganglion blocked, A II- infused rat after […] administration; type: functional

T1 sequence (P35351 whole entry, looked up, one chain of several, the tested form may be a part): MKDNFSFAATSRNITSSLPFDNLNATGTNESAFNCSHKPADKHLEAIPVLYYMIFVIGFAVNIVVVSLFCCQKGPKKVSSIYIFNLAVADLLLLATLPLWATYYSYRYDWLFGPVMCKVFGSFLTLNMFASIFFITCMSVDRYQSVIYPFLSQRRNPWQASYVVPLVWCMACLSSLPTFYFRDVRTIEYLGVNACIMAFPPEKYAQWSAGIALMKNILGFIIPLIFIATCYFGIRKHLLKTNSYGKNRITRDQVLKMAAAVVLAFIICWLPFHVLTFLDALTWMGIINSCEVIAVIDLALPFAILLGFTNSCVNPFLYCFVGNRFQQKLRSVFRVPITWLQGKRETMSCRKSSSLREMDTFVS

Row | ED50 [1] [mg/kg] | Ki [2] [µM] | ED50 [4] [mg/kg] | Ki [6] [µM] | inhibition [8] [%] | Structure (SMILES) | Duration (Rattus norvegicus [3]) [min] | Duration (Rattus norvegicus [5]) [min] | Duration (Rattus norvegicus [7]) [min] | Duration (Rattus norvegicus [9]) [min]
1 | 1.44 | 0.00058 | 0.3 |  |  | CCCCc1nc(C)n(Cc2occc2C(=O)OC)c(=O)c1Cc1ccc(-c2ccccc2-c2nn[nH]n2)cc1 | 65 | >120 |  | 
2 | 3.7 |  | 0.32 |  |  | CCCCc1nc(Cl)c(CO)n1Cc1ccc(-c2ccccc2-c2nnn[nH]2)cc1 [LOSARTAN] | 55 | 120 |  | 
3 |  |  |  | > 4 |  | CCCCc1nc(C)n(Cc2sccc2C(=O)O)c(=O)c1Cc1ccc(-c2ccccc2-c2nnn[nH]2)cc1 |  |  |  | 
4 |  |  |  | > 4 |  | CCCCc1nc(C)n(Cc2ccccc2)c(=O)c1Cc1ccc(-c2ccccc2-c2nnn[nH]2)cc1 |  |  |  | 
5 | 7.24 | 0.014 | 0.45 |  |  | CCCCc1nc(C)n(Cc2sccc2C(=O)O)c(=O)c1Cc1ccc(-c2ccccc2-c2nn[nH]n2)cc1 | 55 |  | >120 | 
6 |  |  |  | > 4 | 46 | CCCCc1ncn(Cc2ccc(C(=O)O)cc2)c(=O)c1Cc1ccc(-c2ccccc2C(=O)O)cc1 | 25 |  |  | 
7 |  | 0.264 | 0.85 | > 4 |  | CCCCc1nc(C)n(Cc2occc2C(=O)O)c(=O)c1Cc1ccc(-c2ccccc2C(=O)O)cc1 | 25 |  |  | 
8 |  | 0.379 |  | > 4 | 43 | CCCCc1ncn(Cc2ccccc2C(=O)O)c(=O)c1Cc1ccc(-c2ccccc2C(=O)O)cc1 | 25 |  |  | 
9 |  | 1.097 |  | > 4 | 42 | CCCCc1nccc(=O)n1Cc1ccc(-c2ccccc2C(=O)O)cc1 | 35 |  |  | 
10 |  |  |  |  | 48 | CCCCc1nc(Cl)c(CO)n1Cc1ccc(-c2ccccc2C(=O)O)cc1 | 25 |  |  | 
11 |  | 0.04 |  | > 4 | 39 | CCCCc1ncn(Cc2ccccc2)c(=O)c1Cc1ccc(-c2ccccc2C(=O)O)cc1 | 25 |  |  | 
12 |  |  |  | > 4 |  | CCCCc1nc(C)[nH]c(=O)c1Cc1ccc(-c2ccccc2-c2nnn[nH]2)cc1 |  |  |  | 
13 |  | 0.181 |  | > 4 | 33 | CCCCc1nc(C)n(Cc2sccc2C(=O)O)c(=O)c1Cc1ccc(-c2ccccc2C(=O)O)cc1 | 15 |  |  | 
14 | > 10 | 0.003 | 1.07 |  |  | CCCCc1nc(C)n(Cc2ccccc2)c(=O)c1Cc1ccc(-c2ccccc2-c2nn[nH]n2)cc1 | 45 | 60 |  | 
15 | 14.5 | 0.016 | 0.43 | > 4 |  | CCCCc1nc(C)n(Cc2occc2C(=O)O)c(=O)c1Cc1ccc(-c2ccccc2-c2nn[nH]n2)cc1 | 45 | 75 |  | 
16 |  |  |  | > 4 |  | CCCCc1nc(C)n(Cc2occc2C(=O)OC)c(=O)c1Cc1ccc(-c2ccccc2-c2nnn[nH]2)cc1 |  |  |  | 
17 |  | 0.06 |  | > 4 | 23 | CCCCc1ncn(Cc2cccs2)c(=O)c1Cc1ccc(-c2ccccc2C(=O)O)cc1 | 15 |  |  | 
18 |  | 0.113 |  | > 4 | 53 | CCCCc1nc(C)nc(O)c1Cc1ccc(-c2ccccc2C(=O)O)cc1 | 35 |  |  | 
19 | 4.2 | 0.018 | 0.31 | > 4 |  | CCCCc1nc(C)n(Cc2ccccc2C(=O)O)c(=O)c1Cc1ccc(-c2ccccc2-c2nn[nH]n2)cc1 | 65 |  |  | >120
20 |  |  |  | > 4 |  | CCCCc1nc(C)n(Cc2cccs2)c(=O)c1Cc1ccc(-c2ccccc2-c2nnn[nH]2)cc1 | 55 | 60 |  | 
21 |  | 0.263 |  | > 4 | 34 | CCCCc1nc(C)cc(=O)n1Cc1ccc(-c2ccccc2C(=O)O)cc1 | 15 |  |  | 
22 | 2.67 | 0.0021 | 0.54 | > 4 |  | CCCCc1nc(C)n(Cc2ccsc2C(=O)OC)c(=O)c1Cc1ccc(-c2ccccc2-c2nn[nH]n2)cc1 | 65 | >120 |  | 
23 |  | 0.003 |  |  | 87 | CCCCc1nc(C)nc(O)c1Cc1ccc(-c2ccccc2-c2nn[nH]n2)cc1 | 55 |  |  | 
24 |  | 0.148 |  | > 4 | 50 | CCCCc1ncnc(O)c1Cc1ccc(-c2ccccc2C(=O)O)cc1 | 35 |  |  | 
25 |  |  |  | > 4 |  | CCCCc1nc(C)n(Cc2sccc2C(=O)OC)c(=O)c1Cc1ccc(-c2ccccc2-c2nnn[nH]2)cc1 | 65 | >120 |  | 
26 |  | 0.401 |  | > 4 | 46 | CCCCc1nc(C)n(Cc2ccccc2C(=O)O)c(=O)c1Cc1ccc(-c2ccccc2C(=O)O)cc1 | 15 |  |  | 
